ChEMBL document CHEMBL1926530, “Novel pyrazolo[1,5-a]pyridines as p110α-selective PI3 kinase inhibitors: Exploring the benzenesulfonohydrazide SAR” (Bioorg Med Chem, 2012)
In brackets after ≈: the same amount, converted by molar mass.

Columns and labels:
[1] = target: Phosphatidylinositol 4,5-bisphosphate 3-kinase catalytic subunit alpha isoform (Homo sapiens, UniProt P42336); assay: Inhibition of recombinant PI3K p110alpha using L-alpha-phosphatidylinositol as substrate and [gamma33P]ATP after 60 mins by thin layer chromatographic technique
Outline: (§1)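 In-house recombinant enzyme (0.1 µg) with L-α-phosphatidylinositol in 40 mM Tris-HCl pH 7.4, 200 mM NaCl, 1 mM EDTA; DMSO 1% final. Started with 5 mM MgCl₂, 100 µM ATP plus [γ-³³P]ATP; 1 h at room temperature, stopped with 1 M HCl. Lipids extracted, separated by TLC, phosphorimaged. Nine inhibitor concentrations; two experiments, IC50 averaged.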

[2] = target: Phosphatidylinositol 4,5-bisphosphate 3-kinase catalytic subunit beta isoform (Homo sapiens, UniProt P42338); assay: Inhibition of recombinant PI3K p110beta using L-alpha-phosphatidylinositol as substrate and [gamma33P]ATP after 60 mins by thin layer chromatographic technique; outline: as §1
[3] = target: T1, Phosphatidylinositol 4,5-bisphosphate 3-kinase catalytic subunit delta isoform (Homo sapiens, UniProt O00329); assay: Inhibition of recombinant PI3K p110delta using L-alpha-phosphatidylinositol as substrate and [gamma33P]ATP after 60 mins by thin layer chromatographic technique; outline: as §1
T1 sequence (O00329 whole entry): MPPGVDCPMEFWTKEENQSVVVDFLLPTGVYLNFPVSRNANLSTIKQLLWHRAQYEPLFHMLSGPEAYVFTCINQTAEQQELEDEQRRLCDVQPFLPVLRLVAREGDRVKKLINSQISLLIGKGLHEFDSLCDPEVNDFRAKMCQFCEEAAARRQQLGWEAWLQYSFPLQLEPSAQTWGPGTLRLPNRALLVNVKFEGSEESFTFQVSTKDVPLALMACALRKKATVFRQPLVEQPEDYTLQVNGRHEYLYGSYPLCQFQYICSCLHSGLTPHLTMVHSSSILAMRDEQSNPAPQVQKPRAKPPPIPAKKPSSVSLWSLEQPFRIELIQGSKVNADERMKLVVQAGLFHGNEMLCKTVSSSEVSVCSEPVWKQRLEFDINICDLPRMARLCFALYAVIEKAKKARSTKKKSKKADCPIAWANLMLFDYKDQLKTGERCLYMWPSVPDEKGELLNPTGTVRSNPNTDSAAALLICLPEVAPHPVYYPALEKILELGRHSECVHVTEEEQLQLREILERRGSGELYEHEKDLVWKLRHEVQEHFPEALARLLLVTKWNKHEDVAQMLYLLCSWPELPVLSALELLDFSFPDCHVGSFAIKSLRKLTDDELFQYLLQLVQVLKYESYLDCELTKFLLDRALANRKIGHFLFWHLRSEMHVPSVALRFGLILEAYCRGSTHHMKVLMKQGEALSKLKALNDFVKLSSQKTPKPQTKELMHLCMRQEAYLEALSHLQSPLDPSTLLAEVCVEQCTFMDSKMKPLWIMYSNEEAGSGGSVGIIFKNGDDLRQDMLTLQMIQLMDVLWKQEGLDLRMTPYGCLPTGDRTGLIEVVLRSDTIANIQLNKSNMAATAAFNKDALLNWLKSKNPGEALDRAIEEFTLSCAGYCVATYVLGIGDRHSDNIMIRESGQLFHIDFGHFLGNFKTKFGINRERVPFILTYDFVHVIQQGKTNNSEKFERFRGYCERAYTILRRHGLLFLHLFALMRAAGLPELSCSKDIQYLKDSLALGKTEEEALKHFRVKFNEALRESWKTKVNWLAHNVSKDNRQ

[4] = Cytotoxicity against human NZB5 cells assessed as inhibition of [3H]thymidine incorporation measured after 5 days; assay type: functional, cell-based
Outline: (§2)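 Early-passage lines grown in α-MEM with insulin, transferrin, selenite and 5% FBS. Wells seeded with 1000 cells; inhibitor in dilution steps up to a maximum of 20. Five days under 5% O₂/5% CO₂/90% N₂, ³H-thymidine added for the last 6 h. Duplicates per dose; fit y = y₀ + ae^−bx; IC50 = 50% reduction in incorporation.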

[5] = Cytotoxicity against human NZOV9 cells harboring PI3K p110alpha Y1021C mutant assessed as inhibition of [3H]thymidine incorporation measured after 5 days; assay type: functional, cell-based; outline: as §2
[6] = Aqueous solubility of the compound; assay type: physicochemical; conditions: water
Outline: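 Solid mixed with water to make 2 mM, sonicated 15 min, centrifuged 13000 rpm for 6 min. Clear supernatant diluted 2-fold with water, recentrifuged and injected on HPLC. Peak area compared with a DMSO standard solution of the compound, correcting for dilution and injection volume.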

Sequence of Phosphatidylinositol 4,5-bisphosphate 3-kinase catalytic subunit alpha isoform (P42336 whole entry, canonical isoform): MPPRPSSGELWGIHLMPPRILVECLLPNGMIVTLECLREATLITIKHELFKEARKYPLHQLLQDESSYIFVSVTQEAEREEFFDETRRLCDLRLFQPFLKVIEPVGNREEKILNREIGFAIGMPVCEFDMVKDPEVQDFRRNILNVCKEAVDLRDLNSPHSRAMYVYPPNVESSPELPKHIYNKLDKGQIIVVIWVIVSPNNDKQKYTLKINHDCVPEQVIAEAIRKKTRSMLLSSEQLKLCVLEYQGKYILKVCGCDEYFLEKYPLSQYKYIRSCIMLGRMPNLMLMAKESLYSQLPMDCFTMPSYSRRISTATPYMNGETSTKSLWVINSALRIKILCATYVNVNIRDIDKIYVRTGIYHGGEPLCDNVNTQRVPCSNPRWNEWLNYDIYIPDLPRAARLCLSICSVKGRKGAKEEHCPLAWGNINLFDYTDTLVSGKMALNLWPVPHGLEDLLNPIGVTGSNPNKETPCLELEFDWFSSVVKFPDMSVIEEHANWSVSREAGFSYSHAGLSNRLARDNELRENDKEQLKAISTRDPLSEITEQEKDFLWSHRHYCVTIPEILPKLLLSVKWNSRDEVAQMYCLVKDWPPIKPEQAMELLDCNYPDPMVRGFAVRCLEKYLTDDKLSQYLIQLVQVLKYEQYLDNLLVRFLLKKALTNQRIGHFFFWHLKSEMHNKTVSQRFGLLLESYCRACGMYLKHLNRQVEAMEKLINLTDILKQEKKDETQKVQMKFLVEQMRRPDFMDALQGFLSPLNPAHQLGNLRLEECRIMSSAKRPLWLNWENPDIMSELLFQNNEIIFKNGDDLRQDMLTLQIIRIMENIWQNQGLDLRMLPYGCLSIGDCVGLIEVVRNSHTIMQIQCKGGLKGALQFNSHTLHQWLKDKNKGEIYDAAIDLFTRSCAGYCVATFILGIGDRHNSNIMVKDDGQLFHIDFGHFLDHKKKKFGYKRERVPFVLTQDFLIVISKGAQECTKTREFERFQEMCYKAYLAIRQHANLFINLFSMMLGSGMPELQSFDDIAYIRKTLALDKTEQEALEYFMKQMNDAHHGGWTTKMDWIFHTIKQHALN
Sequence of Phosphatidylinositol 4,5-bisphosphate 3-kinase catalytic subunit beta isoform (P42338 whole entry, canonical isoform): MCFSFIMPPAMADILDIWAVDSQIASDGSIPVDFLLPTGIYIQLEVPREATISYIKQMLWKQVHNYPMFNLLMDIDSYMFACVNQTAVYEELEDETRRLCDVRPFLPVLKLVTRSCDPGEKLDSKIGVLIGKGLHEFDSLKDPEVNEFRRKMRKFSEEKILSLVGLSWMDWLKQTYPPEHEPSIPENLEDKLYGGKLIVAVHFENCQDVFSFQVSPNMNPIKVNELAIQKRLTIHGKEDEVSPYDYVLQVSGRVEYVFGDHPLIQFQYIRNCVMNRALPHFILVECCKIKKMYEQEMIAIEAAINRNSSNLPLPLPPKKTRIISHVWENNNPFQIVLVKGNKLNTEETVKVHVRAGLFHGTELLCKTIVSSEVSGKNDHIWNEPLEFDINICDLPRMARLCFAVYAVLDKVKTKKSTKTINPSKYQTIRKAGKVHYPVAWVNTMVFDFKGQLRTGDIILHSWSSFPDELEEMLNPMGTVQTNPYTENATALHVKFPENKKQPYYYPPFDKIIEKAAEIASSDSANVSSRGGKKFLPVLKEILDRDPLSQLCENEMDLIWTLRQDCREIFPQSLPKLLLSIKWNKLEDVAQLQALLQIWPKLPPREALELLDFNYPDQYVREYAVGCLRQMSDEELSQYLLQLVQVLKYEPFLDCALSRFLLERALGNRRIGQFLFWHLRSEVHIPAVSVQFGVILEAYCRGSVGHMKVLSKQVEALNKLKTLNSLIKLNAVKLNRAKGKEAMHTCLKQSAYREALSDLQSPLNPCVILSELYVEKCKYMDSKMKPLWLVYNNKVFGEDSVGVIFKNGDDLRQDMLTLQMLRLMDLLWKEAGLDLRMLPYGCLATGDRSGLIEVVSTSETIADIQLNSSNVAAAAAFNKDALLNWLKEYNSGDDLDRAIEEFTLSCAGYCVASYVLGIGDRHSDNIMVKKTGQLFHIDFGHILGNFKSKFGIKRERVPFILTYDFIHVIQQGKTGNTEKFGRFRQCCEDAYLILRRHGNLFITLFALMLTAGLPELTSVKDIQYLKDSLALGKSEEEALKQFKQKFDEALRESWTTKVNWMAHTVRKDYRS

| Compound | IC50 [1] | IC50 [2] | IC50 [3] | IC50 [4] | IC50 [5] | solubility [6] |
| --- | --- | --- | --- | --- | --- | --- |
| CN(/N=C/c1cnn2ccc(C#N)cc12)S(=O)(=O)c1cc([N+](=O)[O-])ccc1Cl | 0.0005 µM | 0.064 µM | 0.024 µM | 0.88 µM | 0.35 µM |  |
| Cc1ccc(F)cc1S(=O)(=O)N(C)/N=C/c1cnn2ccc(C#N)cc12 | 0.055 µM | 0.55 µM | 0.31 µM | > 20 µM | 14 µM |  |
| CN(/N=C/c1cnn2ccc(C#N)cc12)S(=O)(=O)c1cccc([N+](=O)[O-])c1 | 0.036 µM | 1.2 µM | 0.41 µM | 0.38 µM | 0.69 µM |  |
| Cc1ccc(Br)cc1S(=O)(=O)N(C)/N=C/c1cnn2ccc(C#N)cc12 | 0.013 µM | 0.62 µM | 0.18 µM | 0.7 µM | 0.57 µM |  |
| Cc1c([N+](=O)[O-])cccc1S(=O)(=O)N(C)/N=C/c1cnn2ccc(C#N)cc12 | > 1 µM | > 1 µM | > 1 µM | > 20 µM | > 20 µM |  |
| Cc1cccc([N+](=O)[O-])c1S(=O)(=O)N(C)/N=C/c1cnn2ccc(C#N)cc12 | 0.014 µM | 0.34 µM | 0.1 µM | 3.7 µM | 7.6 µM |  |
| Cc1ccc(C(=O)O)cc1S(=O)(=O)N(C)/N=C/c1cnn2ccc(C#N)cc12 | > 1 µM | > 1 µM | > 1 µM | > 20 µM | > 20 µM |  |
| Cc1ccc([N+](=O)[O-])cc1S(=O)(=O)N(Cc1ccccc1)/N=C/c1cnn2ccc(C#N)cc12 | 0.027 µM | > 1 µM | 0.032 µM |  | 2.5 µM |  |
| CC(=O)Nc1ccc(C)c(S(=O)(=O)N(C)/N=C/c2cnn3ccc(C#N)cc23)c1 | > 1 µM | > 1 µM | > 1 µM | > 20 µM | > 20 µM |  |
| Cc1ccc(NC(=O)C(F)(F)F)cc1S(=O)(=O)N(C)/N=C/c1cnn2ccc(C#N)cc12 | > 1 µM | > 1 µM | > 1 µM | 2.3 µM | 9.1 µM |  |
| COc1ccc([N+](=O)[O-])cc1S(=O)(=O)N(C)/N=C/c1cnn2ccc(C#N)cc12 | 0.0008 µM | 0.063 µM | 0.022 µM | 0.09 µM | 0.05 µM | 0.2 µg/mL (≈ 0.483 µM) |
| COC(=O)c1ccc(C)c(S(=O)(=O)N(C)/N=C/c2cnn3ccc(C#N)cc23)c1 | 0.99 µM | > 1 µM | 0.4 µM | 2.4 µM | 1.9 µM |  |
| Cc1ccc(N)cc1S(=O)(=O)N(C)/N=C/c1cnn2ccc(C#N)cc12 | > 1 µM | > 1 µM | > 1 µM |  |  |  |
| Cc1ccc([N+](=O)[O-])cc1S(=O)(=O)N(CCN1CCCCC1)/N=C/c1cnn2ccc(C#N)cc12 | 0.14 µM | > 1 µM | 0.089 µM | 1.1 µM | 0.49 µM |  |
| CC(C)c1ccc([N+](=O)[O-])cc1S(=O)(=O)N(C)/N=C/c1cnn2ccc(C#N)cc12 | 0.0018 µM | 0.3 µM | 0.039 µM | 0.18 µM | 0.26 µM |  |
| Cc1ccc(C)c(S(=O)(=O)N(C)/N=C/c2cnn3ccc(C#N)cc23)c1 | 0.1 µM | > 1 µM | > 1 µM | 2.1 µM | 0.88 µM |  |
| Cc1ccc(C#N)cc1S(=O)(=O)N(C)/N=C/c1cnn2ccc(C#N)cc12 | 0.0024 µM | 0.13 µM | 0.059 µM | 0.28 µM | 0.21 µM |  |
